Measured values of several laboratories.
Each line is one published result; the experiments were not run side by side.
CES2: Cocaine esterase (CES2, Homo sapiens, UniProt O00748)
MPO: Myeloperoxidase (MPO, Homo sapiens, UniProt P05164)
UDP-N-acetylglucosamine--dolichyl-phosphate N-acetylglucosaminephosphotransferase: UDP-N-acetylglucosamine--dolichyl-phosphate N-acetylglucosaminephosphotransferase (Homo sapiens, UniProt Q9H3H5)
CHRM5: Muscarinic acetylcholine receptor M5 (CHRM5, Homo sapiens, UniProt P08912)

Structure (SMILES)	target	assay	setting	IC50 [µM]
NCC(=O)O	ltaA (Aeromonas jandaei, UniProt O07051)	enzyme activity, inhibitor		990
COc1cc2c(cc1OC)C(=O)/C(=C/c1ccc(C)cc1F)C2	CES2	enzyme activity, inhibitor, fluorescence	with preincubation	> 100
O=C(O[C@@H]1[C@@H](O)[C@H](Oc2cc(O)c3c(c2)O[C@H](c2ccccc2)CC3=O)O[C@@H]2COC(=O)c3cc(O)c(O)c(O)c3-c3c(cc(O)c(O)c3O)C(=O)O[C@@H]12)c1cc(O)c(O)c(O)c1	Protein disulfide-isomerase A6 (PDIA6, Homo sapiens, UniProt Q15084)	enzyme activity, inhibitor, fluorescence		1.5
CC[N+](CC)(CC)Cc1ccccc1.CC[N+](CC)(CC)Cc1ccccc1.[Br][Co-2]([Br])([Br])[Br]	MPO	enzyme activity, inhibitor, absorbance		8.53
CO[C@H]1[C@H](O[C@H]([C@H]2O[C@@H](n3ccc(=O)[nH]c3=O)[C@H](O)[C@@H]2O)[C@H](NCCCNC(=O)[C@@H](NC(=O)[C@@H](NC(=O)N[C@H](C(=O)O)C(C)C)[C@@H]2CCN=C(N)N2)[C@@H](O)C(C)C)C(=O)O)O[C@H](CN)[C@H]1O	UDP-N-acetylglucosamine--dolichyl-phosphate N-acetylglucosaminephosphotransferase	enzyme activity, inhibitor		> 50
O=C(CCNC(=O)CNC(=O)CC(c1ccccc1)(c1ccccc1)c1ccccc1)NCC1CCN(Cc2ccc(F)cc2)CC1	CHRM5	ligand displacement, radioligand	cell membranes	35.2
CCc1cc2c(cc1N1CCC(N3CCOCC3)CC1)C(C)(C)c1[nH]c3cc(C#N)ccc3c1C2=O	CES2	enzyme activity, inhibitor, fluorescence	with preincubation	> 100
O=C(CCNC(=O)CNC(=O)CC(c1ccccc1)(c1ccccc1)c1ccccc1)NC[C@@H]1CCCN(Cc2cccnc2F)C1	CHRM5	ligand displacement, radioligand	cell membranes	> 30
NC/C(=C\F)COc1cccc(Cn2c(=S)[nH]c(=O)c3[nH]cnc32)c1	MPO	enzyme activity, inhibitor, fluorescence		0.017
Cn1cc(C2=C(c3cn(CCCSC(=N)N)c4ccccc34)C(=O)NC2=O)c2ccccc21	Serine/threonine-protein kinase 10 (STK10, Homo sapiens, UniProt O94804)	enzyme activity, inhibitor		0.118
CO[C@H]1[C@H](O[C@H]([C@H]2O[C@@H](n3ccc(=O)[nH]c3=O)[C@H](O)[C@@H]2O)[C@H](NCCCNC(=O)[C@@H](NC(=O)[C@@H](NC(=O)N[C@H](C(=O)O)C(C)C)[C@@H]2CCN=C(N)N2)[C@@H](OC(=O)CCCCCCCCCCCCN(O)C(=N)N)C(C)C)C(=O)O)O[C@H](CN)[C@H]1O	UDP-N-acetylglucosamine--dolichyl-phosphate N-acetylglucosaminephosphotransferase	enzyme activity, inhibitor		0.18
O=C(c1ccc(F)c(F)c1Nc1ccc(I)cc1F)N1CC(O)([C@@H]2CCCCN2)C1	CES2	enzyme activity, inhibitor, fluorescence	with preincubation	> 100
Cc1nn(-c2nc3ccccc3[nH]2)c(O)c1C(c1ccccn1)c1c(C)nn(-c2nc3ccccc3[nH]2)c1O	Cyclic GMP-AMP synthase (CGAS, Homo sapiens, UniProt Q8N884)	enzyme activity, inhibitor		> 40
COc1cc2c(cc1OC)C(=O)/C(=C/c1cc3ccccc3c3ccccc13)C2	CES2	enzyme activity, inhibitor, fluorescence	with preincubation	2.98
CC(C)OCCn1c(=S)[nH]c(=O)c2[nH]ccc21	MPO	enzyme activity, inhibitor, fluorescence		0.038
